T cruzi HTS: blocks T. cruzi growth inside host cells. intracellular Trypanosoma cruzi in host cells, plate reader. activity score (inhibition), % at 5.01 µM. 22,000 compounds, 4.9% hits. AID 651903; in the data active = activity score above about 55%;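 also: parasites and compound incubated about four days before reading; 0% = median of neutral control wells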
A1 apoptosis 2: A1 inhibition read as caspase activation; caspase activation, % (test concentration not listed); AID 2465; 24,000 tested, under 10 active; MEF A1-2A-BIM cells, caspase-Glo luminescence, 3 h; percent of clofoctol response, DMSO zero; in the data active = caspase activation above about 5.9%
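Material: mouse embryonic fibroblasts co-expressing A1 and BIM (A1-2A-BIM), primed for A1 dependence / Quantity: 2500 cells/well / Buffer or medium: RPMI-1640 growth medium with 10% FBS / Doses: 50 nL compound per well, pinned / Schedule: 3 h compound exposure at 37 °C / Signal: Caspase-Glo luminescence (DEVD substrate) / Measure: Caspase-3/7 activation, seen as rise in luminescence signal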
INS-1E rescue: preserves ATP levels in cytokine-treated INS-1E cells | INS-1E cytokine-induced death, ATP luminescence, 48 h; normalised: neutral wells 0, positive control 100 | protection from cytokine-induced ATP loss, % at 10 µM | 20,000 compounds, 0.1% hits | AID 488910;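 active = mean replicate protection from cytokine-induced ATP loss at least 50% and at least 75% of replicates each reaching 50%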
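Assay system: INS-1E rat cells / Quantity: 8000 cells per well / Medium: RPMI without phenol red, 5% FBS / Probe or stimulus: three-cytokine cocktail (IFN-γ, TNF-α, IL-1β) / Dosing: one compound concentration, pin transfer / Timing: 48 h co-treatment, 10 min post-lysis read / Technique: CellTiter-Glo luminescence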
Starred values were filed as active, the others as inactive; · = not tested or not shown. The entries come from a sample that favours hits as a whole.

SMILES	T cruzi HTS	A1 apoptosis 2	INS-1E rescue
CC(C)(C)OC(=O)N1CCC[C@H]1/C=N/NC(=O)c1ccc(C(=O)NO)cc1	4	1	26
C[C@H](CO)N1C[C@H](C)[C@H](CN(C)Cc2ccc(C(F)(F)F)cc2)Oc2ccc(NC(=O)Nc3cccc4ccccc34)cc2C1=O	49	1	·
C[C@H]1CN([C@@H](C)CO)C(=O)Cc2cc(NC(=O)Nc3ccccc3)ccc2O[C@H]1CN(C)Cc1ccc(Cl)c(Cl)c1	-15	2	-56
O=C(O)CCCCCC(=O)N/N=C/c1cccc(Br)c1	-13	-1	-2
C[C@H]1CN([C@@H](C)CO)C(=O)c2cccc(NC(=O)Nc3ccc(F)cc3)c2O[C@H]1CN(C)Cc1ccc(Cl)c(Cl)c1	-33	·	-12
C[C@H](CO)N1C[C@H](C)[C@H](CN(C)S(=O)(=O)c2ccc(F)cc2)Oc2ccc(NC(=O)Nc3ccc(C(F)(F)F)cc3)cc2CC1=O	69*	1	-67
C[C@H](CO)N1C[C@H](C)[C@H](CN(C)Cc2ccc(Cl)c(Cl)c2)Oc2ccc(NC(=O)Nc3ccc(C(F)(F)F)cc3)cc2C1=O	91*	-1	-25
CC(C)(C)OC(=O)NC/C=N/NC(=O)CCCCCCC(=O)Nc1ccccc1O	16	1	-6
C/C=C/[C@H](CC(=O)N(CCO)Cc1ccccc1)[Si](C)(C)c1ccc(OC)cc1	·	0	·
O=C(O)CCCCCCC(=O)N/N=C/c1cc(Br)cs1	1	·	10
O=C(N/N=C/c1ccc(Br)o1)c1ccccc1O	-2	-4	6
C[C@H](CO)N1C[C@H](C)[C@H](CN(C)Cc2ccc(Cl)c(Cl)c2)Oc2c(NC(=O)c3cnccn3)cccc2C1=O	43	·	-23
O=C(NCc1ccccc1)C1=C[C@@H](c2cccs2)C[C@@H](OCc2ccc(CO)cc2)O1	·	1	·
C[C@@H]1CN([C@@H](C)CO)C(=O)c2cccc(NC(=O)Nc3ccc(C(F)(F)F)cc3)c2O[C@H]1CN(C)C(=O)Nc1cccc2ccccc12	38	2	-30
O=C(O)CCCCCCC(=O)N/N=C/c1ccc(C(F)(F)F)cc1	-9	·	12
C[C@@H]1CN([C@H](C)CO)C(=O)Cc2cc(NC(=O)Cc3cn(C)c4ccccc34)ccc2O[C@@H]1CN(C)CC1CCCCC1	21	0	1
O=C(NO)c1cccc(C(=O)N/N=C/Cc2ccccc2)c1	-11	-1	-4
C[C@@H]1CN([C@H](C)CO)C(=O)c2cccc(NC(=O)Nc3cccc4ccccc34)c2O[C@@H]1CN(C)C(=O)Nc1ccc(C(F)(F)F)cc1	65*	0	-105
O=C(NO)c1ccc(C(=O)N/N=C/c2ccc(O)c(O)c2)cc1	-6	·	1
Cc1ccc(S(=O)(=O)Nc2ccc3c(c2)C(=O)N([C@@H](C)CO)C[C@@H](C)[C@@H](CN(C)Cc2ccc(Cl)c(Cl)c2)O3)cc1	64*	·	-37
C[C@@H]1CN([C@@H](C)CO)C(=O)c2cccc(NC(=O)c3ccncc3)c2O[C@@H]1CN(C)Cc1ccc(Cl)c(Cl)c1	68*	-1	-8
C[C@@H]1CN([C@H](C)CO)C(=O)c2cccc(NC(=O)Nc3ccc(F)cc3)c2O[C@H]1CN(C)Cc1ccc(Cl)c(Cl)c1	35	·	-8
C[C@H]1CN([C@@H](C)CO)C(=O)Cc2cc(NC(=O)Cc3ccccc3)ccc2O[C@@H]1CN(C)Cc1ccc(Oc2ccccc2)cc1	63*	·	-30
C[C@H](CO)N1C[C@H](C)[C@H](CN(C)Cc2ccc(Cl)c(Cl)c2)Oc2ccc(NC(=O)Nc3ccccc3)cc2CC1=O	75*	1	-34
C[C@@H]1CN([C@@H](C)CO)C(=O)Cc2cc(NS(=O)(=O)c3ccccc3)ccc2O[C@@H]1CN(C)Cc1ccc(C(F)(F)F)cc1	-7	0	5
SMILES	T cruzi HTS	A1 apoptosis 2	INS-1E rescue
C[C@@H]1CCCCO[C@H](CN(C)Cc2ccc(C(F)(F)F)cc2)[C@H](C)CN([C@@H](C)CO)C(=O)c2cc(NS(=O)(=O)c3ccc(Cl)cc3)ccc2O1	·	0	·
C[C@@H]1CCCCO[C@H](CN(C)Cc2ccc(Cl)c(Cl)c2)[C@@H](C)CN([C@H](C)CO)C(=O)c2cc(NS(=O)(=O)c3cccs3)ccc2O1	17	·	-24
C[C@H](CO)N1C[C@H](C)[C@H](CN(C)S(=O)(=O)c2ccc(Cl)cc2)Oc2c(NC(=O)Nc3ccccc3)cccc2C1=O	-73	·	-6
O=C(/C=C/c1ccc(OCCCc2ccccc2)cc1)NO	·	0	·
C[C@H]1CCCCO[C@H](CN(C)C(=O)Nc2ccc(C(F)(F)F)cc2)[C@@H](C)CN([C@@H](C)CO)C(=O)c2cc(NC(=O)Cc3ccccc3)ccc2O1	·	1	·
C[C@H](CO)N1C[C@H](C)[C@H](CN(C)Cc2ccc3c(c2)OCO3)Oc2ccc(NC(=O)CCCCCC(=O)Nc3ccccc3N)cc2C1=O	-18	-1	4
C[C@H](CO)N1C[C@H](C)[C@H](CN(C)Cc2ccccc2)Oc2ncc(-c3cc4ccccc4o3)cc2C1=O	59*	-1	·
C[C@@H]1CN([C@@H](C)CO)C(=O)Cc2cc(NC(=O)Nc3ccc(C(F)(F)F)cc3)ccc2O[C@@H]1CN(C)Cc1ccc(C(F)(F)F)cc1	64*	·	-19
C[C@H]1CN([C@@H](C)CO)C(=O)Cc2cc(NS(=O)(=O)c3cccs3)ccc2O[C@H]1CN(C)Cc1ccc(C(=O)Nc2ccccc2N)cc1	68*	1	23
C[C@@H]1CN([C@@H](C)CO)C(=O)Cc2cc(NC(=O)NC3CCCCC3)ccc2O[C@H]1CN(C)Cc1ccc(C(=O)Nc2ccccc2N)cc1	·	0	·
C[C@@H]1CN([C@H](C)CO)C(=O)Cc2cc(NC(=O)Cc3cn(C)c4ccccc34)ccc2O[C@H]1CN(C)CC1CCCCC1	60*	0	-1
O=C(N/N=C/c1ccncc1Br)c1ccccc1O	1	-11	-37
C[C@H]1CN([C@@H](C)CO)C(=O)Cc2cc(NC(=O)Cc3ccccc3)ccc2O[C@H]1CN(C)Cc1ccc(C(=O)Nc2ccccc2N)cc1	·	1	·
C[C@H]1CN([C@@H](C)CO)C(=O)c2cc(NC(=O)Nc3ccc(F)cc3)ccc2O[C@H]1CN(C)Cc1ccc(C(=O)Nc2ccccc2N)cc1	51	0	-4
COC(=O)CCCCCCC(=O)N/N=C/c1nc[nH]c1C	-9	1	11
CC1(C)COC(CCC/C=N/NC(=O)CCCCCCC(=O)O)OC1	-27	·	1
C[C@@H]1CN([C@H](C)CO)C(=O)c2cccc(NC(=O)Nc3ccc(C(F)(F)F)cc3)c2O[C@H]1CN(C)Cc1ccc(Cl)c(Cl)c1	87*	·	-36
O=C(CCCCC(=O)N/N=C/c1ccoc1)NO	9	1	3
Cc1ccc(S(=O)(=O)Nc2ccc3c(c2)CC(=O)N([C@@H](C)CO)C[C@H](C)[C@@H](CN(C)Cc2ccc(Cl)c(Cl)c2)O3)cc1	75*	-1	-54
